From PubChem BioAssay
DSG3 Ab inh = inhibitors of pemphigus antibody binding to DSG3, primary screen, biochemical, bead-based, flow cytometry, scFv-GFP; Desmoglein-3 (Homo sapiens), P32926; DSG3-coupled beads, scFv-anti-DSG3-GFP binding; hits give low values; binding (percent of control), % at 10 µM; actives 0.48% (n = 310,000);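 active means binding more than 3 SD below its plate's average and above zero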;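 further: hits lower antibody fragment binding to DSG3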
Mcl1 Noxa PPI = Mcl-1/Noxa binding inhibitors, primary screen, biochemical, TR-FRET, 1536-well; inhibition, % at 21.7 µM; Induced myeloid leukemia cell differentiation protein Mcl-1 (Homo sapiens), Q07820; TR-FRET Mcl-1/Noxa peptide binding, 2 h; actives 1.5% (n = 220,000);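 active means compounds that cut the protein-peptide binding signal by more than 50% relative to plate controls in a single-dose test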;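 further: His-tagged Mcl-1 with rhodamine Noxa BH3 peptide and terbium anti-His antibody; 0% = Mcl-1 plus Noxa peptide wells and 100% = peptide-only wells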
Target sequence (Q07820 whole entry, looked up): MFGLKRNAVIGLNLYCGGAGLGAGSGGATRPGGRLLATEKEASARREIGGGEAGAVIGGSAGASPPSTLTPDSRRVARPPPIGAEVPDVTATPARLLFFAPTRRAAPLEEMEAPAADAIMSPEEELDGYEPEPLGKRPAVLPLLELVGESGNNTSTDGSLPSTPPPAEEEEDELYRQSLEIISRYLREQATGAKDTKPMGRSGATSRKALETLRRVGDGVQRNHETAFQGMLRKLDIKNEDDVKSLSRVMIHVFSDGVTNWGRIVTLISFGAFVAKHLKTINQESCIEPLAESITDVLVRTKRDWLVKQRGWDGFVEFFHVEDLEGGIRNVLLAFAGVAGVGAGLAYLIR
MCL1 BIM primary = inhibitors of MCL1 binding to BIM-BH3, primary screen, biochemical, fluorescence polarization | Induced myeloid leukemia cell differentiation protein Mcl-1 (Homo sapiens), Q07820 | GST-MCL1 / FITC-Bim-BH3 fluorescence polarization | inhibition, % at 10.9 µM | actives 0.68% (n = 320,000);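 active means inhibition above the mean inhibition of all tested compounds plus 3 SD, set per campaign, cut at about 40% in these data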;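 further: 0% = DMSO wells and 100% = unlabeled Bim-BH3 peptide control; higher means more loss of mP so more displacement of Bim peptide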
T cell modulator = modulators of CD8 T cell-vesicle binding, primary screen, mouse 2C CD8+ T cells, flow cytometry. actives 0.068% (n = 330,000). 2C CD8+ T cell-vesicle binding; hits give low values. response (vesicle binding), % at 7 µM. AID 2052, 2009;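 active means response, share of CD8 T cells binding vesicles, and their 90th percentile fluorescence all below set limits, cut at about 80% in these data, passing the limit was not always enough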;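 further: values below 100% mean blocked vesicle binding to the CD8+ T cells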
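Read-out – percent CD8+ FL2 mean versus row control · System – murine 2C transgenic CD8+ T lymphocytes · Times – 1.5 h cell–vesicle binding at 37 °C, then 20 min icy labelling · Control set – naked vesicles low, QL9 vesicles with vehicle high · Detection – cytometric PE anti-B7-1 and Alexa647 anti-CD8 signals after 1% paraformaldehyde fixation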
Mcl1 Bid PPI = Mcl-1/Bid binding inhibitors, primary screen, biochemical, TR-FRET, 1536-well | Induced myeloid leukemia cell differentiation protein Mcl-1 (Homo sapiens), Q07820 | TR-FRET Mcl-1/Bid-Dy647 peptide binding | inhibition, % at 21.7 µM | actives 0.97% (n = 220,000) | AID 1021, 2008;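 active means compounds that cut the binding signal by more than half at the single screening dose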;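 further: His-tagged Mcl-1 with europium anti-His antibody binding Bid BH3 peptide; 0% = Mcl-1 plus peptide wells and 100% = peptide-only wells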
Mcl-1 Bim block = inhibitors of Bim peptide binding to Mcl-1, primary screen, biochemical, bead-based flow cytometry, multiplex | Induced myeloid leukemia cell differentiation protein Mcl-1 (Homo sapiens), Q07820 | Bim peptide-Mcl-1 binding | inhibition, % at 10 µM | actives 0.1% (n = 190,000); in the data active means inhibition above about 40%;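 further: 0% = no compound tracer wells and 100% = peptide blocker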
* hit, by the source's call; i = inactive; · = not tested or not shown. The list is not random: actives were taken first. Their share in the collection is about 2.3%.

SMILES | DSG3 Ab inh | Mcl1 Noxa PPI | MCL1 BIM primary | T cell modulator | Mcl1 Bid PPI | Mcl-1 Bim block
C/C(=N\Nc1ccc(S(=O)(=O)Nc2ccc(Cl)cc2)cc1[N+](=O)[O-])c1ccc(N2CCOCC2)cc1 | 98 | 28 | -2 | 142 | -3 | 5
COc1ccc(-c2csc(NC(=O)C3CC(=O)N(Cc4ccccc4)C3)n2)cc1OC (centres undefined) | 104 | · | -1 | 137 | · | ·
CN1C2C=C3C(C#N)=C(N)C(C#N)(C#N)[C@@H](c4cccs4)C3C1CC2 (some centres undefined) | 107 | 10 | 46* | 248 | -18 | -5
COc1cccc(-c2nc(NCCN3CCOCC3)c3ccccc3n2)c1O | · | 51* | -1 | 275 | -78 | 14
CNC(=S)Nc1ccc(C)c(NC(=S)NC)c1 | · | 58* | 12 | 205 | -20 | -5
CC(C)C(=O)NC(=S)Nc1ccc(S(=O)(=O)NC2CCCCC2)cc1 | 105 | · | 18 | 161 | · | ·
CC(C)(C)C(=O)Nc1ccccc1N1CCN(c2ccc(F)cc2)CC1 | 113 | · | -6 | 245 | · | ·
CSc1cccc(NC(=O)CN(C)S(=O)(=O)c2ccccc2)c1 | 104 | -18 | 11 | 220 | 72* | 0
CCCc1cc(=O)[nH]c(SCC(=O)c2c[nH]c3ccccc23)n1 | 116 | 16 | -7 | 317 | 0 | 0
CN(C(=O)c1ccc(NC(=O)Cc2ccc(NC(=O)C3CCCN(C(=O)C4CCC4)C3)cc2)cc1)C1CCCC1 (centres undefined) | 101 | · | · | · | · | ·
COc1ccc(N2CCN(c3ncnc4c3[nH]c3ccccc34)CC2)cc1 | 105 | 34 | 0 | 195 | -25 | 0
c1ccc2c(c1)C1=NCCN1c1ccccc1-2 | 100 | · | · | · | · | ·
O=C(COc1ccc2ccccc2c1Br)NC(=S)Nc1cccc(CO)c1 | 94 | 5 | 0 | 244 | 52* | -4
CC(Sc1nnc(NC(=O)c2cc3ccccc3oc2=O)s1)c1ccccc1 (centres undefined) | 72* | 6 | -1 | 502 | -16 | -2
CC1(C)CC(Cc2ccc(C(=O)c3ccccc3)cc2)N(C(=O)OC(C)(C)C)N1 (centres undefined) | 97 | · | · | · | · | ·
O=C1C(=O)N(CCCn2ccnc2)C(c2ccc([N+](=O)[O-])cc2)/C1=C(\O)c1ccc2c(c1)OCCO2 (centres undefined) | 98 | · | -4 | 0.0* | · | ·
COc1ccc(C(=O)Nc2nc3ccc4nc(C)sc4c3s2)cc1 | 88 | 53* | -15 | 191 | 13 | 2
O=C(Nc1ccnc(=O)[nH]1)c1sc2ccccc2c1Cl | 101 | 11 | 4 | 648 | 58* | ·
Cc1nn(-c2ccccc2)c2c1C(c1ccc([N+](=O)[O-])cc1)N1C(=N2)C(=O)Nc2ccccc21 (centres undefined) | 93 | 16 | 6 | 224 | 1 | -7
CCOc1cc(/C=C(\C#N)c2[nH]nc(N)c2C#N)ccc1O | 105 | 78* | -1 | 214 | -56 | 16
CC(=O)c1c(N=CN(C)C)nc(C)nc1-c1ccccc1 | 107 | 11 | 3 | 141 | 89* | 0
CCCn1c(SCC(=O)Nc2cccnc2Cl)n[nH]c1=O | 102 | · | · | 273 | · | ·
CC1CC(C)CN(c2ncnc3c2cnn3Cc2ccc(Cl)cc2)C1 (centres undefined) | 107 | 64* | 8 | 161 | 13 | -4
CC(=O)c1sc2nc(CSc3nncn3C)[nH]c(=O)c2c1C | 119 | 21 | -16 | 262 | 54* | 2
COc1ccc(Nc2nc(-c3ccccc3)c3ccccc3n2)cc1 | · | 2 | 8 | 278 | 9 | 12
SMILES | DSG3 Ab inh | Mcl1 Noxa PPI | MCL1 BIM primary | T cell modulator | Mcl1 Bid PPI | Mcl-1 Bim block
COc1ccc(-c2csc(NC(=O)/C(N=Nc3ccccc3)=C(\C)O)n2)cc1 | · | 9 | -2 | 205 | -33 | 41*
CCOC(=O)C1=C(O)/C(=C/c2ccc(-c3ccccc3C(=O)O)o2)SC1=Nc1ccc(C)cc1 | 71* | · | · | · | · | ·
O=[N+]([O-])c1ccc2nc(SCc3cn4ccccc4n3)[nH]c2c1 | 96 | -4 | -6 | i | -55 | -5
CS(=O)(=O)NN1C(=O)c2ccccc2NC1c1ccccc1 (centres undefined) | 96 | -4 | 0 | i | -23 | 43*
O=C1OC(COc2ccc(Br)cc2)CN1c1ccccc1 (centres undefined) | 81* | -19 | 4 | 156 | -16 | ·
O=C(N=Nc1c(O)[nH]c2ccccc12)c1cccs1 | 107 | 31 | 9 | 229 | -22 | 5
CCN1CCCc2cc(CN(CCN3CCOCC3)C(=S)Nc3ccc(C)cc3)ccc21 | 101 | 69* | -1 | 187 | -94 | -2
Cc1ccc(O)c(CP(=O)(c2ccccc2)c2ccccc2)c1 | 95 | -1 | 5 | 612 | -20 | 16
C[C@@H]1ON(C)[C@H]2C[C@H]3c4[nH]c5ccc(-c6ccc7c(c6)OCO7)cc5c4CCN3C[C@@H]12 | 101 | · | · | · | · | ·
COc1cccc(/C=C2\SC(=O)N(CCC(=O)NNC(=O)c3ccccc3Cl)C2=O)c1 | 87 | -4 | 2 | 10* | 1 | 0
Cc1ccc(-c2c(C(=O)Nc3ccccc3C)c(C)[nH]c(=S)c2C#N)o1 | 96 | 23 | 25 | 408 | -92 | -1
O=C(c1ccc2ncsc2c1)N1CCCCC1 | 101 | · | 2 | 162 | · | ·
Cc1ccc(-c2c(C(=O)N/N=C/c3ccco3)nnn2-c2nonc2N)cc1 | 91 | · | 2 | 720 | · | ·
O=C(Nc1ccccc1)N1CCN(Cc2ccc3c(c2)OCO3)CC1 | · | -7 | 2 | 262 | 58* | -2
CC(C)OC(=O)CSc1nc2c(cc1C#N)CCCCC2 | 87* | 28 | -3 | 402 | -25 | 0
CC(=O)c1csc(-c2cccc(-c3nc4ccc(Cl)cn4c3NC3CCCCC3)c2)c1 | 103 | · | 2 | 0.0* | · | ·
O=S(=O)(c1ccccc1F)N1CCC(c2nc3ccccc3[nH]2)CC1 | 94 | · | 3 | 471 | · | ·
CC1(C)CCCN(C(=O)c2coc(=O)c(Br)c2)C1 | 97 | 79* | · | · | -25 | 0
CC(C)(C)OC(=O)C[C@@H]1C/C=C\C[C@H](CC(=O)NCCO)C(=O)NC[C@H](c2ccccc2)OC1=O | 103 | · | · | 327 | · | ·
CCN1C(=O)/C(=C/c2cccs2)SC1=Nc1ccc(OC)cc1 | 106 | 7 | 1 | 157 | 97* | -1
COc1ccc(/C=C(\C#N)c2nc3ccccc3[nH]2)cc1O | 179 | · | · | · | · | ·
CC(C)c1ccc(NS(=O)(=O)c2ccc3[nH]cc(C(=O)N4CCC(C(N)=O)CC4)c(=O)c3c2)cc1 | 97 | 6 | 5 | 0 | 59* | -3
COc1cccc(NC(=O)CN(C)C(=O)c2ccc(Cl)c(S(=O)(=O)N3CCCCCC3)c2)c1 | 95 | · | · | · | · | ·
